Published values from different studies.
Protocols differ between the studies behind these lines.

O=C(O)c1ccc(C(c2c[nH]c3ccccc23)c2c[nH]c3ccccc23)cc1
IC50 (LNCaP; cell growth or viability; MTT; 48 h): 21000 nM

Cc1[nH]c(/C=C2\C(=O)Nc3ccc(S(=O)(=O)N(C)c4cccc(Cl)c4)cc32)c(C)c1C(=O)N1CCN(C)CC1
IC50 (Rh4; cell growth or viability; 72 h): 2210 nM

C[C@H](Nc1ncnc2nc[nH]c12)c1cc2cccc(Cl)c2c(=O)n1-c1ccccc1
IC50 (CD4+ T; lymphocyte proliferation; inhibitor): 100 nM

c1ccc(CNCc2cc3c(-c4ccccc4)n[nH]c3c(Nc3ccccc3)n2)cc1
IC50 (MIA PaCa-2; cell growth or viability; MTS; 48 h): 2600 nM

COc1cc2c(=O)n(CCN(C)C)c3c4cc5c(cc4ncc3c2cc1OC)OCO5
IC50 (RPMI 8402; cell growth or viability; MTT; 96 h): 2 nM

C#Cc1cccc(Nc2ncnc3cc(OCCOC)c(OCCOC)cc23)c1
IC50 (PaCa-2; cell growth or viability; MTT): 60 nM

CO[C@@H](C[C@H]1C(C)=CC[C@@H]2[C@]3(C)C[C@H](O[C@@H]4O[C@@H](C)[C@H](OC(=O)c5cccc(O)c5)[C@@H](O[C@@H]5O[C@H](CO)[C@@H](O)[C@H](O)[C@H]5NC(C)=O)[C@H]4O)[C@@H](O)C(C)(C)[C@H]3CC[C@]21C)[C@H](N)C(=O)O
IC50 (LN-229; cell growth or viability; ATP luminescence; 6 days): 130 nM

COc1c2c(cc3c1OCO3)[C@]13C=C[C@H](OC)C[C@H]1N(C2)C[C@H]3OC(=O)c1cccc(C)c1
IC50 (MOLT-4; cell growth or viability; WST-1): > 10000 nM

COc1cc(N2CCC(N3CCN(C)CC3)CC2)ccc1Nc1ncc(Cl)c(Nc2ccccc2S(=O)(=O)C(C)C)n1
IC50 (Rh4; cell growth or viability; 72 h): 90 nM

OC[C@H]1O[C@@H](Oc2cc3c(O)cc(O)cc3[o+]c2-c2ccc(O)c(O)c2)[C@H](O)[C@@H](O)[C@@H]1O
IC50 (SW780; cell growth or viability; ATP luminescence; 72 h): 169000 nM

CC(=O)c1cccc(/N=N/c2cc(/C=C/C(=O)O)ccc2O)c1
IC50 (PaCa-2; cell growth or viability; MTT): > 50000 nM

Cc1c[nH]c(/C=C2\C(=O)Nc3ccccc32)c1CCC(=O)O
IC50 (SW780; cell growth or viability; MTT; 5 days): 6000 nM

O=c1c(O[C@@H]2O[C@H](CO)[C@@H](O)[C@H](O)[C@H]2O)c(-c2ccc(O)c(O)c2)oc2cc(O)cc(O)c12
IC50 (SW780; cell growth or viability; ATP luminescence; 72 h): 20100 nM

O=C(O)/C=C/c1ccc(O)cc1
IC50 (PaCa-2; cell growth or viability; MTT): > 50000 nM

COc1ccc(C(=O)O[C@@H]2CN3Cc4c(cc5c(c4OC)OCO5)[C@@]24C=C[C@H](OC)C[C@@H]34)cc1
IC50 (MOLT-4; cell growth or viability; WST-1): > 10000 nM

N#CCCCC1=CC2C=CC=CC1C2C1CCCCC1=O (centres unmarked)
IC50 (Jurkat; cell growth or viability; flow cytometry): 69 nM

CC(=O)c1cccc(N=Nc2c(C(=O)O)cc(O)c(O)c2O)c1
IC50 (PaCa-2; cell growth or viability; MTT): 9600 nM

O=c1c(O)c(-c2cc(O)c(O)c(O)c2)oc2cc(O)cc(O)c12
IC50 (SW780; cell growth or viability; ATP luminescence; 72 h): 20900 nM

CC(=O)OCCC1=CC2C=CC=CC1C2C1CCCCC1=O (centres unmarked)
IC50 (Jurkat; cell growth or viability; flow cytometry): 64 nM

COc1cc(-c2[o+]c3cc(O)cc(O)c3cc2O[C@@H]2O[C@H](CO)[C@@H](O)[C@H](O)[C@H]2O)ccc1O
IC50 (SW780; cell growth or viability; ATP luminescence; 72 h): 137000 nM

Cc1ccc2c(c1)c(C(c1ccc(/C=C/C(=O)O)s1)c1cn(C(C)C)c3ccc(C)cc13)cn2C(C)C
IC50 (LNCaP; cell growth or viability; MTT; 48 h): < 3000 nM

COc1nc(OCc2cccc(-c3ccccc3)c2C)ccc1CNCCNC(C)=O
IC50 (MC-38; cell growth or viability; MTT): 2900 nM

Cn1cc(C(c2ccc(/C=C/C(=O)O)s2)c2cn(C)c3ccccc23)c2ccccc21
IC50 (LNCaP; cell growth or viability; MTT; 48 h): > 20000 nM

CCCCC1=CC2C=CC=CC1C2C1CCCCC1=O (centres unmarked)
IC50 (Jurkat; cell growth or viability; flow cytometry): 37 nM

COc1cccc2c1C(=O)c1c(O)c3c(c(O)c1C2=O)C[C@@](O)(C(=O)CO)C[C@@H]3O[C@H]1C[C@H](N)[C@H](O)[C@H](C)O1
IC50 (MIA PaCa-2; cell growth or viability; MTS; 48 h): 49 nM

CC(C)n1cc(C(c2ccc(/C=C/C(=O)O)s2)c2cn(C(C)C)c3ccccc23)c2ccccc21
IC50 (LNCaP; cell growth or viability; MTT; 48 h): 26000 nM

COc1cc(Nc2nccc(-c3cnn4nc(OC)ccc34)n2)cc(C(F)(F)F)c1
IC50 (LN-229; cell growth or viability; ATP luminescence): 580 nM

Cc1cc(Nc2ncc(Cl)c(Nc3ccccc3S(=O)(=O)C(C)C)n2)c(OC(C)C)cc1C1CCNCC1
IC50 (Rh4; cell growth or viability; 72 h): 340 nM

CC(C)C[C@H](NC(=O)[C@H](Cc1ccccc1)NC(=O)c1cnccn1)B(O)O
IC50 (COV434; cell growth or viability; ATP luminescence): 16 nM

O=C1CCCCC1C1C2C=CC=CC1C(CCCCOC1CCCCO1)=C2 (centres unmarked)
IC50 (Jurkat; cell growth or viability; flow cytometry): 135 nM

CN1CCN(c2ccc3nc(-c4c(N)c5c(F)cccc5[nH]c4=O)[nH]c3c2)CC1
IC50 (SW780; cell growth or viability; MTT; 5 days): 450 nM

O=C(O)/C=C/c1ccc(C(c2c[nH]c3ccccc23)c2c[nH]c3ccccc23)s1
IC50 (LNCaP; cell growth or viability; MTT; 48 h): 55000 nM
